Test results published in ChEMBL document CHEMBL1121432, “Tricyclics with analgesic and antidepressant activity. 1. [[(Alkylamino)ethyl]thio]dibenz[b,f]oxepins and 10,11-dihydro derivatives” (1980).

How the values were obtained:
Assay type in all cases: functional
[1] = tested on: Mus musculus; assay: Delay in response to noxious heat stimuli in mice by tail flick method after subcutaneous administration; conditions: sc
[2] = tested on: Mus musculus; assay: Antidepressant activity to prevent tetrabenazine induced ptosis (TBZ) in mice after intraperitoneal administration; conditions: ip
[3] = tested on: Mus musculus; assay: Analgesic activity for the inhibition of phenylquinone induced writhing (PQW) after subcutaneous administration to mice; conditions: sc
[4] = tested on: Mus musculus; assay: Anticonvulsant activity to prevent pentamethylenetetrazole (MTZ) induced lethality in mice after oral administration
[5] = tested on: Mus musculus; assay: Antipsychotic activity to prevent amphetamine induced lethality in mice after oral administration
Summary of the method: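 Male CD-1 mice in groups of ten, 18-28 g, dosed orally; controls got distilled water-Tween 80. d-Amphetamine sulfate 21 mg/kg sc 60 min post-drug, then aggregated five per wire cage at 80-84 °F. Dead mice replaced by marked untreated mice every 15 min. Deaths counted at 5 h post-amphetamine.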

[6] = tested on: Mus musculus; assay: Tested for antipsychotic activity to prevent amphetamine induced lethality in mice after intraperitoneal administration; conditions: ip
Summary of the method: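 Male CD-1 mice in groups of ten, 18-28 g, dosed ip; controls got distilled water-Tween 80. d-Amphetamine sulfate 21 mg/kg sc 60 min later, then aggregated five per wire cage at 80-84 °F. Dead mice replaced by marked untreated mice every 15 min. Deaths counted at 5 h post-amphetamine.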

[7] = tested on: Mus musculus; assay: Tested for analgesic activity for the inhibition of phenylquinone induced writhing (PQW) after oral administration to mice

Structure (SMILES) | ED50 [1] [mg/kg] | ED50 [2] [mg/kg] | ED50 [3] [mg/kg] | ED50 [4] [mg/kg] | ED50 [5] [mg/kg] | ED50 [6] [mg/kg] | ED50 [7] [mg/kg]
CNCCSC1Cc2ccccc2Oc2ccccc21 (stereo not given) | 11.6 | 0.9 | 4.8 | 50 | > 20 |  | 
c1ccc2c(c1)CC(SCCN1CCOCC1)c1ccccc1O2 (stereo not given) | > 25 | > 20 | < 25 | > 50 | > 20 |  | 
CN(C)CCSC1=Cc2ccccc2Oc2ccccc21 | > 25 | 8.4 | 5.8 | 50 | > 20 |  | 
CN(CCSC1=Cc2ccccc2Oc2ccccc21)CC1CC1 | > 25 | > 20 | 6 | > 50 |  |  | 
CNCCSC1Cc2ccccc2Oc2ccc(SC)cc21 (stereo not given) | > 25 | 12.7 | 6.4 | 50 | > 20 |  | 
CN(C)CCSC1=Cc2ccccc2Oc2ccc(F)cc21 | 23.9 |  | 10.3 | > 50 | > 20 |  | 
CNCCSC1=Cc2ccccc2Oc2ccccc21 | 11.6 |  |  | 50 |  | > 20 | 
CNCCSC1=Cc2ccccc2Oc2ccc(SC)cc21 | > 25 | 6.1 | < 25 | > 50 | > 20 |  | 
O=C(c1ccc(F)cc1)C1CCN(CCSC2Cc3ccccc3Oc3ccccc32)CC1 (stereo not given) | > 25 | > 20 | 10.9 | > 50 | > 20 |  | 9.5
CSc1ccc2c(c1)C(SCCN(C)C)Cc1ccccc1O2 (stereo not given) | > 25 | 16 | 10.4 | > 50 | > 20 |  | 
CN(C)CCSC1Cc2ccccc2Oc2ccccc21 (stereo not given) | > 25 |  | > 25 | 50 | > 20 |  | 
CSc1ccc2c(c1)C(SCCN(C)C)=Cc1ccccc1O2 | 14.1 | 9.4 | 5.3 | > 50 | > 20 |  | 
CNCCSC1Cc2ccccc2Oc2ccc(Cl)cc21 (stereo not given) | 22.4 | 1.5 | 5.3 | < 50 | > 20 |  | 11.3
CNCCSC1=Cc2ccccc2Oc2ccc(Cl)cc21 | > 25 | 5.9 | 16 | > 50 | > 20 |  | 
Br.CCN(CC)CCSC1Cc2ccccc2Oc2ccc(SC)cc21 (stereo not given) | > 25 | > 20 | 25 | > 50 | > 20 |  | 
Br.CN1CCN(CCSC2Cc3ccccc3Oc3ccccc32)CC1 (stereo not given) | > 25 | > 20 | 6.3 | > 50 |  |  | 
CN(C)CCSC1Cc2ccccc2Oc2ccc(Cl)cc21 (stereo not given) | > 25 |  | < 25 | 30 |  |  | 
C1=C(SCCN2CCOCC2)c2ccccc2Oc2ccccc21 | > 25 |  | > 25 | > 50 |  |  | 
CSc1ccc2c(c1)C(SCCN(C(C)C)C(C)C)=Cc1ccccc1O2 | > 25 | 25 | > 25 | > 50 |  |  | 
CN(C)CCSC1=Cc2ccccc2Oc2ccc(Cl)cc21 | > 25 | > 20 | > 25 | > 50 | > 20 |  | 
CCNCCSC1Cc2ccccc2Oc2ccccc21 (stereo not given) | > 25 | 20 | 6.6 | > 50 |  |  | 

Structure (SMILES) | ED50 [1] [mg/kg] | ED50 [2] [mg/kg] | ED50 [3] [mg/kg] | ED50 [4] [mg/kg] | ED50 [5] [mg/kg] | ED50 [6] [mg/kg] | ED50 [7] [mg/kg]
CNCCSC1Cc2ccccc2Oc2ccc(F)cc21 (stereo not given) | 5.1 | 0.8 |  | 31.6 | > 20 |  | 
CCN(CC)CCSC1=Cc2ccccc2Oc2ccccc21 | > 25 | > 20 | 25 | > 50 | > 20 |  | 
c1ccc(CCNCCSC2Cc3ccccc3Oc3ccccc32)cc1 (stereo not given) | > 25 | > 20 | 9.3 | > 50 | 23 |  | 
C1=C(SCCNCCc2ccccc2)c2ccccc2Oc2ccccc21 | > 25 | > 20 | 13.6 | > 50 | > 20 |  | 
CN(C)CCSC1Cc2ccccc2Oc2ccc(F)cc21 (stereo not given) | 7.9 | 2 |  | 52.3 | > 20 |  | 
Fc1ccc2c(c1)C(SCCNCC1CC1)Cc1ccccc1O2 (stereo not given) | > 25 | > 20 | 10.7 | > 50 | > 20 |  | 
CCN(CC)CCSC1Cc2ccccc2Oc2ccc(Cl)cc21 (stereo not given) | > 25 | > 20 | 14.8 | > 50 |  |  | 
CCN(CC)CCSC1=Cc2ccccc2Oc2ccc(SC)cc21 | > 25 | > 20 | > 25 | > 50 | > 20 |  | 
C=CCNCCSC1Cc2ccccc2Oc2ccc(F)cc21 (stereo not given) | > 25 | 3.5 | 10.6 | > 50 | > 20 |  | 
Fc1ccc2c(c1)C(SCCNCCc1ccccc1)Cc1ccccc1O2 (stereo not given) | > 25 |  | > 10 | > 50 | > 20 |  | 
CCN(CC)CCSC1Cc2ccccc2Oc2ccccc21 (stereo not given) | > 25 | > 20 | 6.9 | > 50 | > 20 |  | 
C#CCN(C)CCSC1=Cc2ccccc2Oc2ccccc21 | > 25 | 12.2 | 25 | > 50 |  |  | 
CCN(C)CCSC1=Cc2ccccc2Oc2ccccc21 | > 25 | 20 | 25 | > 50 |  |  | 
CCN(C)CCSC1=Cc2ccccc2Oc2ccc(SC)cc21 | > 25 |  | 25 | > 50 | > 20 |  | 
CC(C)=CCN1CC[C@]2(C)c3cc(O)ccc3C[C@H]1[C@H]2C [(+)-PENTAZOCINE] | 14.6 |  | 2.4 | > 25 | > 20 |  | 
CN(C)CCCN1c2ccccc2Sc2ccc(Cl)cc21 [CHLORPROMAZINE] |  |  |  | > 50 | 2.8 |  | 
CN1C(=O)CN=C(c2ccccc2)c2cc(Cl)ccc21 [DIAZEPAM] |  |  |  | 1.4 | > 20 |  | 
CNCCSC1=Cc2ccccc2Oc2ccc(F)cc21 [FLURADOLINE] | 11.3 | 0.32 |  | > 50 | > 50 |  | 24.7
CN(C)CCCN1c2ccccc2CCc2ccccc21 [IMIPRAMINE] | > 25 | 1.3 | 11 | 50 | > 20 |  | 
CN1CC[C@]23c4c5ccc(O)c4O[C@H]2[C@@H](O)C=C[C@H]3[C@H]1C5 [MORPHINE] |  | 8.1 | 0.36 | > 25 | > 20 |  | 
